# An excerpt weighted towards active compounds, which were near 1.4% of everything screened.
# PMI act: activators of human PMI, primary screen, biochemical, fluorescence intensity, near-Km mannose 6-phosphate; Mannose-6-phosphate isomerase (Homo sapiens), P34949; purified human PMI, coupled resazurin fluorescence, 20 min; stronger effect = higher value; 1 = vehicle control, 0 substrate-free wells; activation factor at 20 µM; 190,000 tested, 0.005% active; AID 1214, 2008;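 active = activation factor of 2 or more at 20 µM, relative to plate controls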
# Avidin fluor: green autofluorescence of compounds with avidin beads – biophysical, 488/530 nm, flow cytometry, artefact control, profiling panel. fluorescence (KMESF) at 10 µM. AID 1775, 2009. 220,000 tested, 0.38% active. compound fluorescence 488/530 nm; stronger effect = higher value; in the data active = fluorescence above about 47
# PMI act satM6P: human PMI activators, high substrate, primary screen, biochemical, fluorescence intensity, near-saturating mannose 6-phosphate; activation factor at 20 µM; coupled PMI enzyme assay, resazurin fluorescence, 20 min; stronger effect = higher value; 1 = untreated enzyme, 0 = substrate-free blank; AID 1216, 2008; 190,000 tested, 0.34% active; Mannose-6-phosphate isomerase (Homo sapiens), P34949;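 active = activation factor of 2 or more at 20 µM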
#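 Material: human phosphomannose isomerase with PGI, G6PDH, diaphorase coupling enzymes / Reagent: Man-6-P substrate 1.0 mM / Dosing: single compound dose of 20 µM, 1% DMSO final / Incubation: enzyme reaction with compound 20 min at room temperature / Signal: resorufin fluorescence (Ex 544/Em 590 nm) from resazurin via diaphorase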
# GSH fluor: compound fluorescence on glutathione beads, profiling panel, artefact control, biophysical, 488/530 nm, flow cytometry; GSH beads flow cytometry, compound fluorescence 488/530 nm; stronger effect = higher value; fluorescence (KMESF) at 10 µM; 190,000 tested, 0.25% active; in the data active = fluorescence above about 89;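 note: glutathione beads carrying GST-tagged Bcl family fusion proteins plus one bare bead set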
# Diaph act CS: compounds boosting diaphorase resazurin reduction – biochemical, uHTS, resorufin fluorescence, counter-screen for diaphorase-coupled primary assays, primary screen; Diaphorase/resazurin coupled assay, 16 min; stronger effect = higher value; 1 = vehicle wells, 0 = NADH-free wells; activation factor at 20 µM; 190,000 tested, 0.005% active; AID 1229, 2008;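 active = diaphorase activity raised at least twofold by the compound at 20 µM; inactive = activation factor below 2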
#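 Test system: Clostridium kluyveri diaphorase, purified enzyme. Buffer or medium: 50 mM HEPES pH 7.4 buffer plus MgCl2 and Tween 20. Also added: 0.114 mM NADH and 0.1 mM resazurin, final amounts. Dosing: compound 20 µM once, DMSO 1%. Schedule: 16 min enzyme reaction, ambient temperature. Detection: fluorescence of resorufin, 544 nm excitation, 590 nm emission.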
# p47phox inh: p47phox/p22phox peptide binding inhibitors, primary screen, biochemical, uHTS, NADPH oxidase regulatory subunit; Neutrophil cytosol factor 1 (Homo sapiens), P14598; fluorescence polarization, 2 h; inhibition, % at 24.7 µM; 220,000 tested, 0.53% active; AID 1274, 2008;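 active = inhibition above about 30%, limit read from the data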
# Target sequence (P14598 whole entry, looked up): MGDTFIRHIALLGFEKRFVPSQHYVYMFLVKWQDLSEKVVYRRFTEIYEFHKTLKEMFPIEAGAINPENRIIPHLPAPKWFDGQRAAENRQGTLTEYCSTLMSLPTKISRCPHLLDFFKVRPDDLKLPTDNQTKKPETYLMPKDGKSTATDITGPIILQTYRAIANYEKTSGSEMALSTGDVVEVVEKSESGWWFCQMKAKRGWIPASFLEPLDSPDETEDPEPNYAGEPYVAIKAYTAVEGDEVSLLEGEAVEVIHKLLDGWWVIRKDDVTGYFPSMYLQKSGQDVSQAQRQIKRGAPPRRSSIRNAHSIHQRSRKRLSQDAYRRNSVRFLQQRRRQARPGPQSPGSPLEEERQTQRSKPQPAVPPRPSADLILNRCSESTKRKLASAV
# Hits are given with their value; i = inactive; nt = not tested or not shown.
SMILES,PMI act,Avidin fluor,PMI act satM6P,GSH fluor,Diaph act CS,p47phox inh
Cc1c(NC(=S)N/N=C/C=C/c2ccc([N+](=O)[O-])cc2)c(=O)n(-c2ccccc2)n1C,i,i,2.1,i,i,i
CCCNC(=O)COC(=O)CCC(=O)c1ccc(F)cc1,i,i,i,i,i,i
COc1ccc(NC(=O)C(c2ccc(C)cc2)N(C)C(=O)Cc2cccs2)cc1 (centres undefined),i,i,i,i,i,i
CC1=NN(c2ccccc2)C(=O)/C1=C\C=C\c1ccccc1,nt,i,nt,nt,nt,i
O=C(O)C1C2C=CC3(CN(CC(O)COc4ccccc4)C(=O)C13)O2 (centres undefined),i,i,i,i,i,i
O=[N+]([O-])C1=CC=C2C(=NC3(CCCCC3)N2O)C1=NCCc1ccccc1,i,i,i,i,i,130
O=C(O)/C(=C\c1ccccc1OC(F)F)Sc1nnc(-c2ccc(F)cc2)o1,i,i,i,i,i,i
CCC1(CC)Cc2ccccc2C(=O)N1,nt,i,nt,nt,nt,i
COc1ccccc1NC(=O)N1CCCC1C(=O)NC12CC3CC(CC(C3)C1)C2 (centres undefined),i,i,i,280,i,i
O=C(O)c1ccc(/C=C(\c2nc3ccccc3[nH]2)c2nc3ccccc3s2)cc1,nt,i,nt,nt,nt,i
c1ccc(-c2nnc(CN3CCCc4ccccc43)o2)cc1,i,i,2.1,i,i,i
Cc1ccc(CNC(=O)CCc2c(C)nc3c(c(C)nn3-c3ccc(C)cc3)c2C)cc1,i,i,i,i,i,i
O=c1[nH]c(=O)c2cc([N+](=O)[O-])cc([N+](=O)[O-])c2[nH]1,i,i,2.2,i,i,i
COc1ccc(-n2c(N)c(C(=O)Nc3c(C)n(C)n(-c4ccccc4)c3=O)c3nc4ccccc4nc32)cc1,nt,116,nt,nt,nt,i
S=C1NC2=C(CCC/C2=C\c2ccc(Cl)cc2)C(c2ccc(Cl)cc2)N1 (centres undefined),nt,i,nt,nt,nt,i
CCOC(=O)N1CCN(C(=O)c2ccccc2-c2ccccc2)CC1,i,i,i,i,i,i
c1ccc2c(c1)CCCN2Cc1nnnn1CC1CCCO1 (centres undefined),i,i,2.1,i,i,i
CCOc1cccc(/C(O)=C2/C(=O)C(=O)N(Cc3cccnc3)C2c2ccco2)c1 (centres undefined),i,58,i,i,i,i
O=C(CCC(=O)Nc1ccc(Cl)cc1Cl)NNC(=O)[C@@H]1CCCC[C@@H]1C(=O)O,i,i,i,i,i,i
O=C(NNc1ccc(O)cc1)c1ccc(Br)cc1,i,i,2.2,i,i,i
CCc1cc2c3c(c(=O)oc2cc1OC)CCCC3,i,i,i,i,i,i
CCCn1c2c(c(O)c(C(=O)NCc3ccccc3)c1=O)CCCC2,i,54,i,i,i,i
COc1ccc(C)cc1S(=O)(=O)N(C)CC(=O)NC1CCCC1,i,i,i,i,i,i
COc1cccc(CN2CCNC(=O)C2CC(=O)NC2Cc3ccccc3C2)c1 (centres undefined),i,i,i,i,i,i
COc1ccc2cc(C)c3nnc(SCc4cccnc4)n3c2c1,i,i,i,i,i,i
SMILES,PMI act,Avidin fluor,PMI act satM6P,GSH fluor,Diaph act CS,p47phox inh
COc1ccc(C2=C/C(=C\c3ccc(OC(C)=O)cc3)C(=O)O2)cc1,i,i,i,i,i,i
CC(C)(C)C(=O)N(CCN(C(=O)C(C)(C)C)c1ccccc1)c1ccccc1,i,50,i,i,i,i
CC1(C)Cc2cccc(OCC(=O)Nc3cc(C(F)(F)F)ccc3N3CCOCC3)c2O1,i,141,i,i,i,i
Cc1nc2c3cc(F)ccc3n(Cc3ccccc3)c2s1,i,i,i,i,i,i
CC(C)(C)NC(=O)c1ccccc1-c1nc(-c2ccccc2Cl)no1,i,i,i,i,i,43
CS(=O)(=O)c1sc2nc(-c3cccs3)cc(-c3ccccc3)c2c1N,i,i,2.2,i,i,i
COc1ccc2oc(=O)c(/C(C)=N/Nc3nc(-c4cc(C)ccc4C)cs3)cc2c1,i,i,2.3,i,i,i
COc1ccc(S(=O)(=O)N(C)c2c(C)n(C)n(-c3ccccc3)c2=O)cc1OC,i,107,i,i,i,i
COc1cc(/C=N/NC(=O)c2ccc(CN3c4cccc5cccc(c45)S3(=O)=O)cc2)cc(OC)c1O,i,i,i,i,i,36
CCC(CO)NCc1ccc(OC2CCCC2)cc1 (centres undefined),i,i,i,140,i,i
CCOC(=O)c1c(C)[nH]c(C(=O)OC)c1CCC(=O)OC,i,i,i,i,i,i
CCOC(=O)c1[nH]c2ccc(OC)cc2c1NC(C)=O,i,62,i,i,i,i
Cc1ccc(-n2nc(C)c3c(C)c(CCC(=O)NCc4ccccc4)c(C)nc32)cc1,i,i,i,i,i,130.4
NC(=O)C1(N2CCCCC2)CCN(C(=S)Nc2ccc(S(N)(=O)=O)cc2)CC1,i,i,i,i,i,i
Cc1onc(-c2ccccc2Cl)c1C(=O)Nc1nc2c(s1)CCCC2,i,i,i,i,i,i
CCOC(=O)C(NC(=O)c1ccccc1)(OCc1ccccc1)C(F)(F)F (centres undefined),i,i,i,i,i,i
CCOc1ccc(NC(=O)Cn2sc3nc(C)cc(C)c3c2=O)cc1,nt,i,nt,nt,nt,40
O=C(Nc1ccc(N2CCOCC2)cc1)c1ccc(S(=O)(=O)N2CCCCC2)cc1,i,i,i,i,i,37
Cc1c(C2C(C#N)=C(N)N(c3ccccc3C#N)C3=C2C(=O)CCC3)cnn1C (centres undefined),i,i,i,i,i,i
Cc1ccc2[nH]c(C(=O)O)c(NC(=O)[C@@H]3C[C@@H]3c3ccccc3)c2c1,nt,i,nt,nt,nt,113
CN(c1ccccc1)S(=O)(=O)c1cccc(C(=O)OCC(=O)NCCCN2CCCC2=O)c1,i,i,i,i,i,i
O=C(Nc1nnc(C(F)(F)F)s1)c1cccnc1,i,i,i,i,i,i
Cc1oc(CC(C)C)cc1C(N)=O,nt,nt,nt,i,nt,i
Clc1ccc(/C(Cc2nc3ccccc3[nH]2)=N\Nc2ccccc2)cc1,i,i,3,i,i,nt
COc1cc2nc(SCc3ccc(C(F)(F)F)cc3)n(Cc3cccs3)c(=N)c2cc1OC,i,i,i,i,i,i
CCCn1cc(S(=O)(=O)CC(=O)Nc2ccc(OC)cc2OC)c2ccccc21,i,i,i,130,i,i
COc1cc2c(cc1NC(=O)CSc1nnc(Cc3cccs3)n1Cc1ccco1)oc1ccccc12,i,i,i,i,i,i

# Assay outcomes (PubChem)
